Rpn11 inh: Rpn11 (human) deubiquitinase inhibition. O00487. human 26S proteasome, Ub4-pepOG fluorescence polarization; 20S core pre-blocked with epoxomicin. inhibition, % at 20 µM. actives 0.59% (n = 360,000). AID 588493;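 active = inhibition at 20 µM, scaled to each plate's controls, above about 33%, limit read from the data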
Target sequence (O00487 whole entry, looked up): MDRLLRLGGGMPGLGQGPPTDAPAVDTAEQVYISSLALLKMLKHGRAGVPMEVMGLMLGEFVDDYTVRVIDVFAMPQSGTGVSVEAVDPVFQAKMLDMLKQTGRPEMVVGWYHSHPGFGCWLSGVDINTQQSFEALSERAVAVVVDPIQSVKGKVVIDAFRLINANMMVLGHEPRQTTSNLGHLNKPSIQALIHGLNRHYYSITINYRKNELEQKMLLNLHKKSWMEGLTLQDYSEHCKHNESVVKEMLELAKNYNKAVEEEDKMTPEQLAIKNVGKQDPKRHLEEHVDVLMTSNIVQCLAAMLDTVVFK
Scp-1 inhibitor: inhibitors of human Scp-1 phosphatase; Recombinant Scp1, phosphopeptide, malachite green phosphate absorbance; inhibition, % at 20 µM; actives 0.88% (n = 340,000); AID 493091;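 active = inhibition above about 50% at 20 µM, limit read from the data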;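 also: plate controls were DMSO wells with enzyme for no effect and wells lacking enzyme for full effect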
Target sequence (Q9GZU7 76-261 limits assumed): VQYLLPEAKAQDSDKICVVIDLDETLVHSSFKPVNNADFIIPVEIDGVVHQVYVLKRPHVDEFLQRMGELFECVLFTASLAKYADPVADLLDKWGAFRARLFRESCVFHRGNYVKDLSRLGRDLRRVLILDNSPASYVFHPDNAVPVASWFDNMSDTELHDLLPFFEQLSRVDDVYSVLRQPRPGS
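System: truncated SCP-1 phosphatase (76-261aa); medium: Tris acetate buffer pH 5.5 with MgCl2 and Tween-20; incubation: 45 min room-temperature reaction, 5 min colour, 30 min stabiliser; compound: single 20 µM dose, 1% DMSO; reagent: Phosphorylated 17-residue peptide substrate; read-out: % inhibition at 20 µM; technique: colorimetric free-phosphate detection, absorbance 630 nm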
DNMT1 block: DNMT1 (human) enzyme inhibition | P26358 | DNMT1 molecular beacon, Hinp1I cleavage, fluorescence | inhibition (reported as % activation of signal), % at 10 µM | actives 0.83% (n = 360,000); in the data active = inhibition above about 50%
LMPTP inh: blocks human LMPTP phosphatase; recombinant LMPTP-A, OMFP fluorogenic substrate, fluorescence intensity; inhibition, % at 20 µM; actives 0.22% (n = 360,000);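 active = compounds that cut the enzyme signal by at least half of the control window in the single-dose screen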;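 also: plate controls were DMSO wells with enzyme plus substrate for no effect and substrate without enzyme for full effect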
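Material: LMPTP-A; amount: 0.625 nM enzyme; doses: single 20 µM dose; times: reaction 50 min, room temperature, dark; technique: fluorescence intensity of OMFP turnover product; benchmarks: no-enzyme and uninhibited controls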
STEP inh: inhibitors of human striatal-enriched phosphatase STEP; inhibition, % at 20 µM; recombinant STEP, OMFP fluorogenic substrate, fluorescence; P54829; actives 0.25% (n = 360,000); AID 588621;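 active = inhibition at 20 µM, scaled per plate between control wells, above about 37%, limit read from the data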;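 also: 0% = DMSO with enzyme and substrate and 100% = substrate only without enzyme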
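Material: STEP (striatal-enriched tyrosine phosphatase) enzyme, cell-free; Compound dosing: 20 µM single dose in 1% DMSO; Technique: fluorescence read at 480 nm ex / 540 nm em; Times: reaction 20 min, ambient temperature; Medium: 50 mM Bis-Tris pH 6.0 with 2.5 mM DTT and 0.005% Tween 20; Also added: OMFP at 25 µM.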
SUMO1-SIM PPI: alters human SUMO1 binding to SIM partners | SUMO1 binding to a labelled peptide, TR-FRET, 1 h | P63165 | actives 0.33% (n = 360,000) | inhibition, % at 20 µM; in the data active = inhibition above about 37%
Target sequence (P63165 whole entry, looked up): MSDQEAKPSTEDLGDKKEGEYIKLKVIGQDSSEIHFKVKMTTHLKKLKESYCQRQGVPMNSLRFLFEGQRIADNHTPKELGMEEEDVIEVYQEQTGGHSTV
Beacon interf DR: shows spectral interference in the DNMT1 beacon assay | AID 602382 | molecular beacon fluorescence, spectral interference counter-screen | 200 tested, under 10 active | IC50, µM | shares compounds with DNMT1 block; call rule not given here
DNMT1 confirm: DNMT1 inhibition confirmation, single concentration. AID 602385. inhibition, % at 10 µM. actives 8% (n = 2,300). DNMT1 molecular beacon HinP1I cleavage, fluorescence. shares compounds with DNMT1 block;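 active = average inhibition of at least 30% in the single-concentration confirmation test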
Beacon interf: beacon fluorescence artifact counter-screen; shares compounds with DNMT1 block; AID 602387; actives 1% (n = 2,300); activation (fluorescence interference), % at 10 µM; DNMT1 molecular beacon spectral interference counterscreen, fluorescence 485/520;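 active = activation of at least 30% at 10 µM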;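 also: DNMT1 catalytic domain with a HinP1I cleavage step and a FAM/dabcyl DNA beacon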
* = called active by the depositor; x = no result given. Only some compounds are listed: those with a hit (about 2.3% of all), similar ones and a draw of the others.

SMILES | Rpn11 inh | Scp-1 inhibitor | DNMT1 block | LMPTP inh | STEP inh | SUMO1-SIM PPI | DNMT1 confirm | Beacon interf | others
COc1ccc(S(=O)(=O)N2CCC3(CC2)OCCN3S(=O)(=O)c2cccs2)cc1OC | 5 | -7 | 1 | 1 | 0 | 4 | x | x
O=C(CSc1nnc(-c2ccc(O)cc2)o1)Nc1ccccc1Br | -7 | -3 | 6 | 0 | 0 | -17 | x | x
COc1ccc2cc3cc(C(=O)Nc4ccc5c(c4)OCO5)oc3nc2c1 | -8 | 1 | 60* | 1 | -3 | -2 | 1 | 0
CC1=C(C(=O)OC(C)C)C(c2ccc(Cl)cc2)n2c(sc(=Cc3ccc(OCC(=O)O)cc3)c2=O)=N1 (stereo unspecified) | x | x | 104* | 88* | 87* | 106* | 105* | -1 | Beacon interf DR=>99
S=c1[nH]nc(-c2cccc(Cl)c2)n1/N=C/c1ccc(-c2ccccc2Br)o1 | 6 | -20 | 62* | 4 | -1 | -1 | 13 | 0
Cc1ccc(C(=O)OC(C)C(=O)NC2CCCCC2C)s1 (stereo unspecified) | 2 | -2 | 83* | 0 | 3 | 8 | 2 | 3
O=C(N/N=C/c1ccc(F)cc1)c1cc(-c2ccco2)nc2ccccc12 | 27 | 81* | 105* | 61* | 16 | 12 | 48* | -1 | Beacon interf DR=>99
CCCCN(C(=O)c1cccc(S(=O)(=O)N2CCN(C)CC2)c1)c1c(N)n(CCC)c(=O)[nH]c1=O | 0 | 2 | 2 | 0 | 3 | 3 | x | x
O=C1c2sccc2-c2cccc3cccc1c23 | -60 | x | 66* | 2 | 0 | -25 | 65* | 3 | Beacon interf DR=>99
CCOC(=O)/C=c1\s/c(=C\c2ccc(C)cc2)c(=O)n1CC(=O)NCc1ccco1 | 6 | -11 | 19 | 1 | 2 | -3 | x | x
COc1ccccc1/C=C/C=N/NC(=O)c1ccccn1 | 4 | -5 | 3 | 0 | 1 | -15 | x | x
COc1ccc(C(=O)c2sc(Nc3ccccc3)nc2N)cc1 | -1 | -2 | 89* | 2 | 2 | -4 | 2 | 5
Cc1ccc(/C=C2\SC(N3CCN(C(c4ccccc4)c4ccccc4)CC3)=NC2=O)o1 | 21 | -6 | 79* | 6 | 3 | -1 | -4 | -5
Cc1cccc(/C=C/C(=O)c2cc(Br)ccc(=O)c2O)c1 | 14 | -3 | 93* | 32 | 10 | 13 | 10 | 4
CCOCCCNC(=O)c1ccccc1SCC | -3 | 3 | 52* | 0 | 2 | 4 | 3 | 7
CN(C)CCc1cc2c(c3c1ccc1ccccc13)OCO2 | -8 | -4 | 60* | -1 | 4 | -15 | 37* | 6 | Beacon interf DR=>99
CCOC(=O)c1nc2cc3n(c(C)c-2c1C)C(C)C(C)=C3C (stereo unspecified) | 1 | 0 | -5 | 2 | -3 | -9 | x | x
COC(=O)c1ccc(C)c(NC(=O)CCCN2C(=O)CN(C)C2=O)c1 | 4 | 2 | -4 | -2 | 1 | 2 | x | x
O=C(CSc1nnc(SCc2ccccc2)s1)N/N=C/C=C\c1ccco1 | 32 | 82* | 88* | 28 | 3 | 13 | 9 | -1
Cc1ccc(C)c(OCc2nc3ccc(S(=O)(=O)Nc4c(C)n(C)n(-c5ccccc5)c4=O)cc3[nH]2)c1 | -5 | 3 | -4 | 0 | 1 | 1 | x | x
COCCSc1ccccc1C(=O)N1CCCC(C)C1 (stereo unspecified) | -3 | -11 | 85* | 0 | 0 | 6 | 0 | 3
COC(=O)C1=COC(OC2OC(CO)C(O)C(O)C2O)C2C(C)CC(=O)C12 (stereo unspecified) | -17 | x | 74* | 8 | 18 | 2 | 2 | 2
Cc1ccc(OCc2cnc(Cl)s2)c(C)c1 | 2 | -14 | 0 | 3 | 2 | 4 | x | x
COc1ccc(/C=C/C(=O)NC(=S)Nc2cc3oc4ccccc4c3cc2OC)cc1 | 5 | 1 | 57* | 1 | 0 | 5 | 0 | -10
O=C(O)Cc1c[nH]c2cccc(O)c12 | -16 | 31 | 74* | 4 | 3 | -2 | 36* | -2 | Beacon interf DR=>99
SMILES | Rpn11 inh | Scp-1 inhibitor | DNMT1 block | LMPTP inh | STEP inh | SUMO1-SIM PPI | DNMT1 confirm | Beacon interf | others
COC1=C(Br)C(=O)c2nc(C)ccc2C1=O | -25 | x | 83* | 4 | 3 | 16 | 41* | -8 | Beacon interf DR=>99
Cc1sc2ncnc(NC(C)C(=O)O)c2c1C (stereo unspecified) | 9 | 1 | 55* | 0 | -2 | 1 | 1 | -3
COCc1cn(CC[C@@H]2CC[C@@H](NC(=O)Nc3ccc4c(c3)OCO4)[C@@H](CO)O2)nn1 | x | x | x | -1 | x | 2 | x | x
CNc1cc(C(=O)Nc2cccc(OCc3ccccc3)c2)ncn1 | 2 | x | -4 | -1 | 0 | -4 | x | x
CCOC(=O)C1(C)CCN1C(=O)c1csnn1 (stereo unspecified) | -2 | x | 2 | 0 | -4 | 0 | x | x
CCCn1c(SCC(=O)NC2CCCC2)nnc1-c1cccnc1 | 2 | -1 | 0 | -1 | 2 | 2 | x | x
Cc1ccc(C(=O)N2CCCC(Nc3ccc(F)cc3)C2)cc1C (stereo unspecified) | -4 | 1 | 0 | 0 | 1 | -5 | x | x
CC(Sc1nnc(COc2ccc(Cl)cc2)n1Cc1ccco1)C(=O)N1CCNC1=O (stereo unspecified) | 2 | -1 | 1 | 0 | 0 | 1 | x | x
Cc1cc(=O)oc2c3c(cc(OCC(=O)NC(Cc4ccc(Cl)cc4)C(=O)O)c12)OC(C)(C)CC3 (stereo unspecified) | -9 | 4 | 98* | -1 | -2 | 15 | 1 | 0
O=C(Nc1ccccc1N1CCCCC1)c1ccc(-c2cccc(Cl)c2)o1 | 8 | -4 | 0 | 1 | -2 | 2 | x | x
Cc1ccc(/C=c2\sc3nc(-c4cccs4)nn3c2=O)o1 | 32 | 25 | 57* | 1 | -2 | 3 | 2 | 3
COc1ccc(NC(=O)COc2ccc3c(C)cc(=O)oc3c2)cc1S(=O)(=O)N1CCCCC1 | -2 | 8 | 63* | 2 | 3 | 6 | -1 | -9
C=CCOc1cccc(/C=C\c2nc(O)c([N+](=O)[O-])c(=O)[nH]2)c1 | -4 | -7 | 6 | -2 | 3 | 3 | x | x

Assay outcomes: PubChem, Sanford-Burnham Center for Chemical Genomics
